# From PMC12248229 (PeerJ, 2025)
# Assays:
# P-gp = assay: qRT-PCR mRNA expression in rat liver and intestine after 7 days of dosing; type: in vivo; details: after multiple doses
# Outline: (§1)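 Rats (n = 6/group) gavaged daily for 7 days with test compound: 2.5 or 1 mg/kg in 0.5% CMC-Na, or 100 mg/kg in 0.5% CMC-Na with 5% DMSO. Liver and intestine harvested under chloral hydrate and stored at −80 °C. TRNzol RNA extraction; 1 μg RNA reverse-transcribed. qPCR: 95 °C 15 min, then 40 cycles of 95 °C 10 s/60 °C 32 s. […] reference; 2^−ΔΔCT.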
# [1] = cited from earlier work
# in vivo = type: in vivo, Sprague-Dawley (SD) rats; details: for half-life: t1/2, rats
# Ugt1a7 = assay: qRT-PCR mRNA expression in rat liver and intestine after 7 days of dosing; type: in vivo; details: after multiple doses
# Outline: as §1
# [2] = test system: patients with chronic kidney disease; details: diverse group of patients with chronic kidney disease, ref Fauchier, Fauchier & Angoulvant, 2021, Herrington et al., 2023, Santos-Gallego et al., Wanner et al., 2016; cited from earlier work
# [3] = Stability of analytes in rat plasma; type: physicochemical; details: n = 6
# Oatp1b2 = assay: qRT-PCR mRNA expression in rat liver after 7 days of dosing; type: in vivo; details: after multiple doses
# Outline: as §1
# [4] = rats, coadministered with sorafenib, versus control group
# [5] = rats, empagliflozin […] after sorafenib 100 mg/kg for 7 consecutive days, n = 6
# [6] = Autosampler (15 °C) for 6 h, nominal 15 ng/mL
# [7] = Autosampler (15 °C) for 6 h, nominal 800 ng/mL
# [8] = Autosampler (15 °C) for 6 h, nominal 1,500 ng/mL
# [9] = Room temperature for 4 h, nominal 15 ng/mL
# [10] = Room temperature for 4 h, nominal 800 ng/mL
# [11] = Room temperature for 4 h, nominal 1,500 ng/mL
# [12] = Three freeze–thaw cycles (−80 °C to 25 °C), nominal 15 ng/mL
# [13] = Three freeze–thaw cycles (−80 °C to 25 °C), nominal 800 ng/mL
# [14] = Three freeze–thaw cycles (−80 °C to 25 °C), nominal 1,500 ng/mL
# [15] = −80 °C for 30 days, nominal 15 ng/mL
# [16] = −80 °C for 30 days, nominal 800 ng/mL
# [17] = −80 °C for 30 days, nominal 1,500 ng/mL
smiles,measurement,setting,value
OC[C@H]1O[C@@H](c2ccc(Cl)c(Cc3ccc(O[C@H]4CCOC4)cc3)c2)[C@H](O)[C@@H](O)[C@@H]1O [Empagliflozin],decrease of mRNA expression of P-gp,P-gp; rat intestine,22.77%
same,decrease of mRNA expression of P-gp,P-gp; rat liver,61.19%
same,"systemic exposure of each metabolite, of the total drug-related material","[1]; after oral administration, no reference given",less than 10%
same,time to highest levels in the body,"[1]; following a single oral dose, ref Scheen, 2014",1.0 to 2.0 h
same,dose eliminated in urine unchanged,"[1]; ref Scheen, 2014",11–19%
same,AUC(0-t),"in vivo; Sprague-Dawley, rat, in vivo, po, […], AUC0–t, rats, empagliflozin […] after sorafenib 100 mg/kg for 7 consecutive days, n = 6",563 ± 110 ng·h/mL
same,AUC(0-inf),"in vivo; Sprague-Dawley, rat, in vivo, po, […], AUC0–∞, rats, empagliflozin […] after sorafenib 100 mg/kg for 7 consecutive days, n = 6",586 ± 104 ng·h/mL
same,Cmax,"in vivo; Sprague-Dawley, rat, in vivo, po, […], Cmax, rats, empagliflozin […] after sorafenib 100 mg/kg for 7 consecutive days, n = 6",231 ± 78.5 ng/mL
same,MRT last,"in vivo; Sprague-Dawley, rat, in vivo, po, […], MRT0–t, rats, empagliflozin […] after sorafenib 100 mg/kg for 7 consecutive days, n = 6",2.86 ± 0.21 h
same,MRT inf,"in vivo; Sprague-Dawley, rat, in vivo, po, […], MRT0–∞, rats, empagliflozin […] after sorafenib 100 mg/kg for 7 consecutive days, n = 6",3.44 ± 0.52 h
same,Tmax,"in vivo; Sprague-Dawley, rat, in vivo, po, […], rats, empagliflozin […] after sorafenib 100 mg/kg for 7 consecutive days, n = 6",0.4 ± 0.17 h
same,Tmax,"in vivo; Sprague-Dawley, rat, in vivo, po, […], rats, empagliflozin […] oral, alone, n = 6",0.28 ± 0.12 h
same,half-life,"in vivo; Sprague-Dawley, rat, in vivo, po, […], empagliflozin […] after sorafenib 100 mg/kg for 7 consecutive days, n = 6",3.14 ± 1.09 h
same,half-life,"in vivo; Sprague-Dawley, rat, in vivo, po, […], empagliflozin […] oral, alone, n = 6",5.03 ± 2.29 h
same,difference in Cmax of empagliflozin (higher than control),in vivo; rats receiving both drugs versus control group,not statistically significant
same,decrease of Vz/F of empagliflozin,in vivo; [4],50.68%
same,increase of AUC0–t of empagliflozin,in vivo; [4],44.65%
same,increase of AUC0–∞ of empagliflozin,in vivo; [4],30.59%
same,CLz,in vivo; [5],73 ± 12.5 mL/min/kg
same,Vz,in vivo; [5],20.18 ± 8.16 L/kg
same,Vz,"in vivo; rats, empagliflozin […] oral, alone, n = 6",40.92 ± 16.03 L/kg
same,inhibition of mRNA expression of Ugt1a7,Ugt1a7; rat intestine,no significant inhibition
same,decrease of mRNA expression of Ugt1a7,Ugt1a7; rat liver,40.07%
same,lowering of the occurrence of cardiovascular death events,[2],18%
same,Stability: Accuracy (RE%),[3]; [6],4.78%
same,Stability: Mean ± SD measured concentration,[3]; [6],15.72 ± 0.78 ng/mL
same,Stability: Accuracy (RE%),[3]; [7],6.63%
same,Stability: Mean ± SD measured concentration,[3]; [7],853.00 ± 50.88 ng/mL
same,Stability: Accuracy (RE%),[3]; [8],3.89%
same,Stability: Mean ± SD measured concentration,[3]; [8],"1,558.33 ± 99.48 ng/ml"
same,Stability: Accuracy (RE%),[3]; [9],−0.67%
same,Stability: Mean ± SD measured concentration,[3]; [9],14.90 ± 0.91 ng/mL
same,Stability: Accuracy (RE%),[3]; [10],4.71%
same,Stability: Mean ± SD measured concentration,[3]; [10],837.67 ± 29.62 ng/mL
same,Stability: Accuracy (RE%),[3]; [11],2.22%
same,Stability: Mean ± SD measured concentration,[3]; [11],"1,533.33 ± 37.77 ng/ml"
same,Stability: Accuracy (RE%),[3]; [12],−0.67%
same,Stability: Mean ± SD measured concentration,[3]; [12],14.90 ± 0.91 ng/mL
same,Stability: Accuracy (RE%),[3]; [13],6.65%
same,Stability: Mean ± SD measured concentration,[3]; [13],853.17 ± 38.25 ng/mL
same,Stability: Accuracy (RE%),[3]; [14],1.11%
same,Stability: Mean ± SD measured concentration,[3]; [14],"1,516.67 ± 97.50 ng/ml"
same,Stability: Accuracy (RE%),[3]; [15],1.56%
same,Stability: Mean ± SD measured concentration,[3]; [15],15.23 ± 1.43 ng/mL
same,Stability: Accuracy (RE%),[3]; [16],4.15%
same,Stability: Mean ± SD measured concentration,[3]; [16],833.17 ± 38.43 ng/mL
same,Stability: Accuracy (RE%),[3]; [17],−1.78%
same,Stability: Mean ± SD measured concentration,[3]; [17],"1,473.33 ± 93.31 ng/ml"
same,decrease of mRNA expression of Oatp1b2,Oatp1b2,37.43%
